Measured values: ChEMBL document CHEMBL3779864, “Dual Alleviation of Acute and Neuropathic Pain by Fused Opioid Agonist-Neurokinin 1 Antagonist Peptidomimetics” (ACS Med Chem Lett, 2015)
Activity calls are given as the source filed them. The calls are words filed in the database; no cut-off is given here.

How the values were obtained:
[1] = molecular target: Substance-P receptor (Homo sapiens, UniProt P25103); test: Displacement of [3H]SP from human NK1 receptor transfected in CHO cells by liquid scintillation counting method; format: cell-based
Substance-P receptor, sequence (P25103 whole entry): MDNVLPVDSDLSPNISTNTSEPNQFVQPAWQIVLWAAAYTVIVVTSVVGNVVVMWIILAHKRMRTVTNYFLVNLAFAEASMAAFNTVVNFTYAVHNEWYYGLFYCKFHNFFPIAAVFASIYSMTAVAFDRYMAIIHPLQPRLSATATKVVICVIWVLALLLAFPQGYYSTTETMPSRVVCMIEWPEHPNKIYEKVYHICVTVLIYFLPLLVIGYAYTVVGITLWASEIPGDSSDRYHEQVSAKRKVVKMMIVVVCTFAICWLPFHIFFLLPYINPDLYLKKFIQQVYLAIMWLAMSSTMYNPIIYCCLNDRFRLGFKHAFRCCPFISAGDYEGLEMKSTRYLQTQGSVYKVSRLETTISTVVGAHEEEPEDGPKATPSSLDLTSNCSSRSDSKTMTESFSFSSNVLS
In short: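 hNK1 receptor expressed in CHO cells, measured as [3H]SP displacement. Values are means of 3–4 experiments.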

[2] = molecular target: Mu-type opioid receptor (Cavia porcellus, UniProt P97266); test: Agonist activity at mu opioid receptor in guinea pig ileum assessed as inhibition of electrically-stimulated muscle contraction; format: tissue-based
Mu-type opioid receptor (Cavia porcellus, UniProt P97266), sequence (P97266 whole entry): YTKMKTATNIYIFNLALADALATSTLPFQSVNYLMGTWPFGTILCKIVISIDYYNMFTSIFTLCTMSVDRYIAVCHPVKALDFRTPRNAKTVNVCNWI
In short: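 Guinea pig ileum preparation used as the MOR-representative functional assay. Values are means of 3–4 experiments.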

[3] = molecular target: Delta-type opioid receptor (Mus musculus, UniProt P32300); test: Agonist activity at delta opioid receptor in mouse vas deferens assessed as inhibition of electrically-stimulated muscle contraction; format: tissue-based
Delta-type opioid receptor (Mus musculus, UniProt P32300), sequence (P32300 whole entry): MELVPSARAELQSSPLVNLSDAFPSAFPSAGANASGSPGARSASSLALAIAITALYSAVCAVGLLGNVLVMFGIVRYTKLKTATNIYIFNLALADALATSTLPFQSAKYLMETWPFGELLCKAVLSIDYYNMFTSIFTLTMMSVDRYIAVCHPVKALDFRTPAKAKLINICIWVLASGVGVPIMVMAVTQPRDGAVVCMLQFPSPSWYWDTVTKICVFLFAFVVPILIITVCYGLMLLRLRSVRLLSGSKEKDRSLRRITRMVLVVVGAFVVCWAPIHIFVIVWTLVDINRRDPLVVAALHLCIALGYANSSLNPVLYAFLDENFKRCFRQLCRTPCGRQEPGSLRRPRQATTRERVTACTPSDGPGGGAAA
In short: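 Electrically stimulated mouse vas deferens, a DOR-representative tissue assay. Means of 3–4 experiments.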

[4] = molecular target: Mu-type opioid receptor (Rattus norvegicus, UniProt P33535); test: Displacement of [3H]DAMGO from mu opioid receptor in rat brain membrane after 2 hrs; format: cell membranes
Mu-type opioid receptor (Rattus norvegicus, UniProt P33535), sequence (P33535 whole entry): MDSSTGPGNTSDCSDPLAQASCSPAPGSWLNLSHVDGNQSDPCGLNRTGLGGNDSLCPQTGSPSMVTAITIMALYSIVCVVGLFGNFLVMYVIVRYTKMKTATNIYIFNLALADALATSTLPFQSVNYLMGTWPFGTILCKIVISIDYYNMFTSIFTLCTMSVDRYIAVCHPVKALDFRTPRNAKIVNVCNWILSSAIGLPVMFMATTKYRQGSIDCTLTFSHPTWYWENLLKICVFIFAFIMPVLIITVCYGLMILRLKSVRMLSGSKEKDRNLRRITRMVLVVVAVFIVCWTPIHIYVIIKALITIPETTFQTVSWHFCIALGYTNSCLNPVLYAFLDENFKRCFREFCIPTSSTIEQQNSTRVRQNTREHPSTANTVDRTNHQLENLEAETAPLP
In short: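 Rat brain membranes, with [3H]DAMGO as the MOR radioligand, measured as displacement binding. Values are means of 3–4 experiments.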

[5] = molecular target: Delta-type opioid receptor (Rattus norvegicus, UniProt P33533); test: Displacement of [3H]DSLET from delta opioid receptor in rat brain membrane after 2 hrs; format: cell membranes
Delta-type opioid receptor (Rattus norvegicus, UniProt P33533), sequence (P33533 whole entry): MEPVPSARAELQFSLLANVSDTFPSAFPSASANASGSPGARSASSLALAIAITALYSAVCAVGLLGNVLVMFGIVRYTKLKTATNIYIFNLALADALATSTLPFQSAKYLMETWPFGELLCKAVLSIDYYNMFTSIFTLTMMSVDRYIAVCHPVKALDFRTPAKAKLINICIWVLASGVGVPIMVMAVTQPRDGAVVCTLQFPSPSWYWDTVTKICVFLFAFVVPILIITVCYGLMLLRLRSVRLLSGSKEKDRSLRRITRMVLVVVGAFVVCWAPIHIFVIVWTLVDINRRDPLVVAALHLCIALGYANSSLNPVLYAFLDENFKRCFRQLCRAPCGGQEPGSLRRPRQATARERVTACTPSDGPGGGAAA
In short: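 Rat brain membranes, with [3H]DSLET as the DOR radioligand, measured as displacement binding. Values are means of 3–4 experiments.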

[6] = species: Rattus norvegicus; test: Antinociceptive activity in Wistar rat model of chronic constriction injury-induced neuropathic pain assessed as reduction in allodynia at 1 nmol, it QD for 6 consecutive days by von Frey test; format: functional, organism-based
In short: (§1)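 Rats with chronic constriction injury of the sciatic nerve, dosed intrathecally once daily for 6 consecutive days starting day 7 post-CCI. Allodynia measured by von Frey, hyperalgesia by cold plate. Doses: morphine 3.5 nmol, hybrids 0.8 or 1 nmol. Compared with vehicle-treated CCI rats and with morphine-treated CCI rats.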

[7] = species: Rattus norvegicus; test: Antinociceptive activity in Wistar rat model of chronic constriction injury-induced neuropathic pain assessed as reduction in hyperalgesia at 1 nmol, it QD for 6 consecutive days by cols plate test; format: functional, organism-based; in short: as §1
[8] = species: Rattus norvegicus; test: Antinociceptive activity in Wistar rat model of chronic constriction injury-induced neuropathic pain assessed as reduction in hyperalgesia at 1 nmol, it QD for 6 consecutive days measured on day-4 and day-5 by cold plate test relative to morphine; format: functional, organism-based; in short: as §1
[9] = test system: Rattus norvegicus; test: Antinociceptive activity in Wistar rat model of chronic constriction injury-induced neuropathic pain assessed as reduction in hyperalgesia at 3.5 nmol dosed on day7 after tolerance development with compound13 dosed at 1 nmol, it QD for 6 days by cold plate test; format: functional, organism-based
In short: (§2)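 Cross-tolerance design in CCI rats: intrathecal dosing once daily for 6 days from day 7 post-CCI (morphine 3.5 nmol, hybrids 0.8 or 1 nmol). On day 7 of dosing (day 14 post-CCI), morphine-tolerant rats received a single hybrid dose and hybrid-tolerant rats received morphine 3.5 nmol. Read by von Frey or cold plate and compared with pretest, day 1 and day 6.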

[10] = test system: Rattus norvegicus; test: Antinociceptive activity in Wistar rat model of chronic constriction injury-induced neuropathic pain assessed as reduction in hyperalgesia at 1 nmol dosed on day7 after tolerance development with morphine dosed at 3.5 nmol, it QD for 6 days by cold plate test; format: functional, organism-based; in short: as §2
[11] = test system: Rattus norvegicus; test: Antinociceptive activity in Wistar rat model of chronic constriction injury-induced neuropathic pain assessed as reduction in allodynia at 1 nmol dosed on day7 after tolerance development with morphine dosed at 3.5 nmol, it QD for 6 days by von Frey test; format: functional, organism-based; in short: as §2
[12] = species: Rattus norvegicus; test: Antinociceptive activity in naive Wistar rat at 10 nmol, it after 30 mins by tail flick test analysis; format: functional, organism-based
In short: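 Naïve rats dosed intrathecally, compared with vehicle-treated naïve rats. Tail-flick latency read 30 min after administration.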

[13] = species: Rattus norvegicus; test: Antinociceptive activity in Wistar rat model of chronic constriction injury-induced neuropathic pain assessed as reduction in hyperalgesia at 0.8 to 3.5 nmol after 30 mins by cold plate test; format: functional, organism-based
In short: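 Rats underwent chronic constriction injury of the sciatic nerve. Seven days later, drug was given intrathecally as single injections at increasing doses. Hyperalgesia was read by cold plate test 30 min after dosing and compared with vehicle-treated CCI rats.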

[14] = species: Rattus norvegicus; test: Antinociceptive activity in Wistar rat model of chronic constriction injury-induced neuropathic pain assessed as reduction in allodynia at 0.8 to 3.5 nmol after 30 mins by von Frey test; format: functional, organism-based
In short: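 Rats underwent chronic constriction injury of the sciatic nerve. Seven days later, drug was given intrathecally as single injections at increasing doses. Allodynia was read by von Frey test 30 min after dosing and compared with vehicle-treated CCI rats.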

[15] = species: Rattus norvegicus; test: Potency index, ratio of antinociceptive activity of compound at 8 to 10 nmol, it to antinociceptive activity of morphine at 35 nmol, it in naive Wistar rat after 30 mins; format: functional
[16] = test system: Rattus norvegicus; test: Potency index, ratio of antiallodynic effect of compound to antiallodynic effect of morphine in it dosed naive Wistar rat at 0.8 to 3.5 nmol after 30 mins by cold plate test; format: functional
[17] = species: Rattus norvegicus; test: Antinociceptive activity in Wistar rat model of chronic constriction injury-induced neuropathic pain assessed as reduction in allodynia at 3.5 nmol, it QD for 6 consecutive days by von Frey test; format: functional, organism-based; in short: as §1
[18] = test system: Rattus norvegicus; test: Antinociceptive activity in it dosed naive Wistar rat after 30 mins by tail flick test analysis; format: functional, organism-based
In short: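 Naïve rats were dosed intrathecally at several doses. Tail-flick latency was read 30 min after dosing and compared with vehicle-treated naïve rats.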

[19] = species: Rattus norvegicus; test: Antinociceptive activity in Wistar rat model of chronic constriction injury-induced neuropathic pain assessed as reduction in hyperalgesia at 0.8 nmol, it QD for 6 consecutive days by cols plate test; format: functional, organism-based
In short: (§3)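 Starting day 7 after sciatic nerve CCI, rats got 0.8 nmol i.t. once daily for 6 consecutive days. Allodynia was read by von Frey and hyperalgesia by cold plate. Comparisons were against vehicle-treated CCI rats and against rats given morphine 3.5 nmol i.t. on the same schedule.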

[20] = species: Rattus norvegicus; test: Antinociceptive activity in Wistar rat model of chronic constriction injury-induced neuropathic pain assessed as reduction in hyperalgesia at 0.8 nmol, it QD for 6 consecutive days measured on day-4 and day-5 by cold plate test relative to morphine; format: functional, organism-based; in short: as §3
[21] = test system: Rattus norvegicus; test: Antinociceptive activity in Wistar rat model of chronic constriction injury-induced neuropathic pain assessed as reduction in hyperalgesia at 0.8 nmol dosed on day7 after tolerance development with morphine dosed at 3.5 nmol, it QD for 6 days by cold plate test; format: functional, organism-based
In short: (§4)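 Rats with sciatic nerve CCI got morphine 3.5 nmol i.t. once daily for 6 days, starting day 7 after CCI. On day 7 of repeated dosing (day 14 after CCI) they received a single i.t. dose of 0.8 nmol. Allodynia was read by von Frey and hyperalgesia by cold plate. Each was compared with pretest, with day 6 and with day 1 of dosing.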

[22] = test system: Rattus norvegicus; test: Antinociceptive activity in Wistar rat model of chronic constriction injury-induced neuropathic pain assessed as reduction in allodynia at 0.8 nmol dosed on day7 after tolerance development with morphine dosed at 3.5 nmol, it QD for 6 days by von Frey test; format: functional, organism-based; in short: as §4
[23] = species: Rattus norvegicus; test: Antinociceptive activity in naive Wistar rat at 8 nmol, it after 2 hrs by tail flick test analysis; format: functional, organism-based
In short: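 Naïve rats got an intrathecal dose. The tail-flick response was followed over time up to 2 h after dosing.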

[24] = species: Rattus norvegicus; test: Antinociceptive activity in Wistar rat model of chronic constriction injury-induced neuropathic pain assessed as reduction in allodynia at 0.8 nmol, it QD for 6 consecutive days by von Frey test; format: functional, organism-based; in short: as §3
[25] = test system: Rattus norvegicus; test: Antinociceptive activity in Wistar rat model of chronic constriction injury-induced neuropathic pain assessed as reduction in hyperalgesia at 3.5 nmol dosed on day7 after tolerance development with compound12 dosed at 0.8 nmol, it QD for 6 days by cold plate test; format: functional, organism-based; in short: as §2
[26] = species: Rattus norvegicus; test: Antinociceptive activity in naive Wistar rat at 35 nmol, it after 2 hrs by tail flick test analysis; format: functional, organism-based
[27] = species: Rattus norvegicus; test: Antinociceptive activity in Wistar rat model of chronic constriction injury-induced neuropathic pain assessed as reduction in hyperalgesia at 3.5 nmol, it QD for 6 consecutive days by cols plate test; format: functional, organism-based; in short: as §1

Row | Compound | Ki [1] [nM] | IC50 [2] [nM] | IC50 [3] [nM] | Ki [4] [nM] | Ki [5] [nM] | Activity [13] | Activity [14] | Ratio [15] | Activity [17] | also measured
1 | Cc1cc(O)cc(C)c1C[C@H](N)C(=O)N[C@H](CCCNC(=N)N)C(=O)N[C@@H](Cc1ccccc1)C(=O)N[C@@H](CCCCN)CC(=O)N1CC[C@@H](C(=O)N(C)Cc2cc(C(F)(F)F)cc(C(F)(F)F)c2)[C@H](c2ccccc2)C1 | 2.2 | 538 | 1660 | 20.2 | > 1000 |  |  |  |  | 
2 | Cc1cc(O)cc(C)c1C[C@H](N)C(=O)N[C@H](CCCNC(=N)N)C(=O)N[C@H]1Cc2ccccc2CN(CCC(=O)N(C)[C@@H]2CCN(C(=O)c3cc(C(F)(F)F)cc(C(F)(F)F)c3)C[C@@H]2c2ccccc2)C1=O | 1.4 | 13 | 12.6 | 1.82 | 11.2 | Active | Active | 3.5 | inactive | Activity [6]: inactive; Activity [7]: inactive; Activity [8]: Active; Activity [9]: Active; Activity [10]: Active; Activity [11]: Active; Activity [12]: Active; Ratio [16]: 3.5
3 | Cc1cc(O)cc(C)c1C[C@H](N)C(=O)N[C@H](CCCNC(=N)N)C(=O)N[C@@H](Cc1ccccc1)C(=O)N[C@@H](CCCCN)C(=O)N(C)[C@@H]1CCN(C(=O)c2cc(C(F)(F)F)cc(C(F)(F)F)c2)C[C@@H]1c1ccccc1 | 1.1 | 70.2 | 814 | 54 | > 1000 |  |  |  |  | 
4 | Cc1cc(O)cc(C)c1C[C@H](N)C(=O)N[C@H](CCCNC(=N)N)C(=O)N[C@@H](Cc1ccccc1)C(=O)N[C@@H](CCCCN)C(=O)N1CCN([C@@H]2CCN(C(=O)c3cc(C(F)(F)F)cc(C(F)(F)F)c3)C[C@@H]2c2ccccc2)CC1 | 0.99 | 137 | 384 | 9.91 | 533 |  |  |  |  | 
5 | Cc1cc(O)cc(C)c1C[C@H](N)C(=O)N[C@H](CCCNC(=N)N)C(=O)N[C@@H](Cc1ccccc1)C(=O)N[C@@H](CCCCN)C(=O)N1CC[C@@H](C(=O)N(C)Cc2cc(C(F)(F)F)cc(C(F)(F)F)c2)[C@H](c2ccccc2)C1 | 1.2 | 658 | 349 | 39.8 | 339 |  |  |  |  | 
6 | CN[C@@H]1CCN(C(=O)c2cc(C(F)(F)F)cc(C(F)(F)F)c2)C[C@@H]1c1ccccc1 |  |  |  |  |  | Active | Active |  | inactive | Activity [18]: inactive
7 | Cc1cc(O)cc(C)c1C[C@H](N)C(=O)N[C@H](CCCNC(=N)N)C(=O)N[C@H]1Cc2ccccc2CN(CCC(=O)N2CC[C@@H](C(=O)N(C)Cc3cc(C(F)(F)F)cc(C(F)(F)F)c3)[C@H](c3ccccc3)C2)C1=O | 1.9 | 30.1 | 10.3 | 3.07 | 7.07 |  |  |  |  | 
8 | Cc1cc(O)cc(C)c1C[C@H](N)C(=O)N[C@H](CCCNC(=N)N)C(=O)N[C@@H](Cc1ccccc1)C(=O)N[C@@H](CCCCN)CC(N)=O |  | 5.9 | 7.7 | 0.187 | 290 |  |  |  |  | 
9 | Cc1cc(O)cc(C)c1C[C@H](N)C(=O)N[C@H](CCCNC(=N)N)C(=O)N[C@H]1Cc2ccccc2CN(CCC(=O)N2CCN([C@@H]3CCN(C(=O)c4cc(C(F)(F)F)cc(C(F)(F)F)c4)C[C@@H]3c3ccccc3)CC2)C1=O | 1.4 | 20.3 | 14.1 | 1.18 | 10.6 | Active | Active | 3.5 | inactive | Activity [19]: Active; Activity [20]: Active; Activity [9]: Active; Activity [21]: Active; Activity [22]: Active; Activity [23]: Active; Ratio [16]: 3.5; Activity [24]: inactive
10 | CN1CC[C@]23c4c5ccc(O)c4O[C@H]2[C@@H](O)C=C[C@H]3[C@H]1C5 [MORPHINE] |  |  |  |  |  | Active | Active | 3.5 | inactive | Activity [25]: Active; Activity [26]: Active; Activity [27]: Active
